In ChEMBL document CHEMBL1833877, “Antinociceptive properties of bergenin” (J Nat Prod, 2011):
Active and inactive are the calls of the source. The rule behind the calls is not given here.

Experiments:
Mus musculus [1] = assay: Neurotoxicity in mouse assessed as effect on motor coordination by measuring reduced latency at 10 mg/kg, ip after 40 mins by rotarod test; assay type: toxicity, organism-based; design: dose 10 mg/kg, route intraperitoneal; details: in vivo
Outline: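 Rotarod: a 3 cm bar split into five compartments, turning at a constant 5 rpm. Male mice were placed on the rod 40 min after ip dosing (vehicle 2% DMSO in saline), and time on the rod was recorded up to 120 s. Result is mean time per group; n = 6, one-way ANOVA with Tukey's test.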

Mus musculus [2] = assay: Neurotoxicity in mouse assessed as effect on motor coordination at 10 mg/kg, ip after 40 mins by open field test; assay type: toxicity, organism-based; design: dose 10 mg/kg, route intraperitoneal; details: in vivo
Outline: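 Male mice were dosed ip (vehicle 2% DMSO in saline). 40 min later each was placed alone in a 40 × 60 × 50 cm wooden box with the floor divided into 12 squares. Squares crossed with all four paws were counted over 3 min. n = 6 mice per group, means ± SEM, one-way ANOVA with Tukey's test.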

Mus musculus [3] = assay: Antinociceptive activity against Freund's complete adjuvant-induced paw inflammation in mouse assessed as reduction in paw edema at 2 mg/kg, ip administered 40 mins before CFA challenge measured after 6 hrs; assay type: functional, organism-based; design: dose 2 mg/kg
Outline: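 CFA (20 μL, 1 mg/mL heat-killed M. tuberculosis) was injected sc into the right hind plantar surface. Treatment was ip in 2% DMSO/saline 40 min before. Paw volume was read by plethysmometer before and after CFA, and edema taken as the volume difference (mm3/paw). n = 6 mice/group, means ± SEM, two-way ANOVA with Bonferroni.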

Mus musculus [4] = assay: Inhibition of IL1-beta production in Freund's complete adjuvant-induced mouse at 2 mg/kg, ip administered 40 mins before CFA challenge measured after 2 hrs by ELISA; assay type: functional, organism-based; design: dose 2 mg/kg
Outline: (§1)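 CFA was given intraplantar, with ip dosing (2% DMSO/saline vehicle) 40 min earlier. At 2 h, paw skin was taken under terminal halothane anesthesia. Tissue was extracted (100 mg/mL PBS with 0.4 M NaCl, 0.05% Tween 20 and protease inhibitors) and centrifuged at 3000g for 10 min. Supernatant was assayed by mouse ELISA, in pg/mL. n = 6/group.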

Mus musculus [5] = assay: Inhibition of TNF-alpha production in Freund's complete adjuvant-induced mouse at 2 mg/kg, ip administered 40 mins before CFA challenge measured after 2 hrs by ELISA; assay type: functional, organism-based; design: dose 2 mg/kg; outline: as §1

SMILES | Activity (Mus musculus [1]) | Activity (Mus musculus [2]) | Activity (Mus musculus [3]) | inhibition (Mus musculus [4]) | inhibition (Mus musculus [5])
CN1C(=O)CN=C(c2ccccc2)c2cc(Cl)ccc21 [DIAZEPAM] | Toxic | Toxic | – | – | –
C[C@@H]1C[C@H]2[C@@H]3CCC4=CC(=O)C=C[C@]4(C)[C@@]3(F)[C@@H](O)C[C@]2(C)[C@@]1(O)C(=O)CO | – | – | inactive | Active | Active
